Measurements collected from several papers.
Protocols differ between the studies behind these lines. In brackets after ≈: the same amount, converted by molar mass.

| SMILES | organism | test | test system | setting | endpoint | result |
| --- | --- | --- | --- | --- | --- | --- |
| C#CCCCCCCCCC=CCC(O)CC(O)CO (stereo not drawn) | Mycobacterium intracellulare | microbial growth, resazurin | ATCC23068 | – | IC50 | > 200 µg/mL |
| Cl.Oc1cccc2c1[nH]c1c(C3=CC4(O)CC/C=C\CCCCN5CCC3C3(CC6/C=C\CCCCN6C43)C5)nccc12 (single isomer, unassigned; (+)) | Mycobacterium intracellulare | microbial growth, resazurin | ATCC23068 | – | IC50 | 0.22 µg/mL |
| CNC(=O)c1cc(Oc2ccc(NC(=O)Nc3ccc(Cl)c(C(F)(F)F)c3)cc2)ccn1 | Plasmodium berghei | parasite growth, luciferase | human | liver stage | IC50 | 1400 nM |
| COC(=O)Nc1cccc(-n2c(/C=C/c3ccc(C#N)cc3)nc3ccccc3c2=O)c1 | Enterococcus faecium | microbial growth, broth dilution | NCTC7171 | – | MIC | > 128 µg/mL |
| O=C(Nc1ccccc1-c1ccc(F)c(F)c1)c1nccnc1C(F)(F)F | Alternaria brassicicola | microbial growth | – | – | EC50 | 0.057 µg/mL |
| COc1cc(C=NNc2ncnc3c2cnn3-c2ccccc2)ccc1O | Trypanosoma brucei | parasite growth | – | – | EC50 | 1580 nM |
| Cl.NCCc1ccccc1Oc1ccc(-c2noc(-c3ccc(O)cc3)n2)cc1 | Enterococcus faecium | microbial growth, broth dilution | – | 24 h | MIC | 8 µg/mL |
| Nc1ncnc2occ(-c3ccc(NC(=O)Nc4cc(C(F)(F)F)ccc4F)cc3)c12 | Trypanosoma brucei | parasite growth | – | – | EC50 | 2510 nM |
| Cl.NCc1ccc(Oc2ccc(-c3noc(-c4ccc(O)cc4)n3)cc2)cc1 | Enterococcus faecium | microbial growth, broth dilution | – | 24 h | MIC | 4 µg/mL |
| C[C@@H]1[C@H](O)[C@@H](C)/C=C/C=C/C=C/C=C/C=C/C=C/C=C/[C@H](O[C@@H]2O[C@H](C)[C@@H](O)[C@H](N)[C@@H]2O)C[C@@H]2O[C@](O)(C[C@@H](O)C[C@@H](O)[C@H](O)CC[C@@H](O)C[C@@H](O)CC(=O)O[C@H]1C)C[C@H](O)[C@H]2C(=O)O | Candida albicans | microbial growth | ATCC90028 | – | IC50 | 300 nM |
| N#CCNC(=O)c1ccc(-c2ccnc(Nc3ccc(N4CCOCC4)cc3)n2)cc1 | Plasmodium berghei | parasite growth, luciferase | human | liver stage | IC50 | 550 nM |
| Oc1ccc(-c2nc(-c3ccc(Oc4ccccc4)cc3)no2)cc1 | Enterococcus faecium | microbial growth, broth dilution | – | 24 h | MIC | 2 µg/mL (≈ 6.05 µM) |
| N#Cc1ccc(/C=C/c2nc3ccccc3c(=O)n2-c2cccc(C(=O)NCCO)c2)cc1 | Enterococcus faecium | microbial growth, broth dilution | NCTC7171 | – | MIC | > 128 µg/mL |
| CN1CCC(n2cnc(-c3ccc(F)cc3)c2-c2ccnc(Nc3ccccc3)n2)CC1 | Trypanosoma brucei | parasite growth | – | – | EC50 | 501 nM |
| N#Cc1ccc(/C=C/c2nc3ccncc3c(=O)n2-c2cccc(C(=O)O)c2)cc1 | Enterococcus faecium | microbial growth, broth dilution | NCTC7171 | – | MIC | > 128 µg/mL |
| COc1ccccc1-c1cc(/C=C2\C(=O)Nc3ncc(Br)cc32)cc(Br)c1O | Trypanosoma brucei | parasite growth | – | – | EC50 | 2510 nM |
| N#Cc1ccc(/C=C/c2nc3ccccc3c(=O)n2-c2cccc(C(=O)NCCC(=O)O)c2)cc1 | Enterococcus faecium | microbial growth, broth dilution | NCTC7171 | – | MIC | > 128 µg/mL |
| COc1cc(Nc2ncc3c(C)nc(-c4cccc(C(F)(F)F)c4)n3n2)cc(OC)c1OC | Trypanosoma brucei | parasite growth | – | – | EC50 | 158 nM |
